Article PMC6600871 (Nature chemical biology, 2019)
pIC50: −log10 of the molar value.

Key:
PBRM1 = PBRM1 (Homo sapiens, UniProt Q86U86); experiment: Protein degradation assay, PBRM1 in NCI-H1568 cells; assay type: cell-based; settings: read-out: DC50 PBRM1, 18 h
How it was run: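 Cells seeded at 20000/well in 24-well plates and held overnight at 37 °C. Test compound added from DMSO stock (DMSO normalised), 18 h at 37 °C. Lysed 30 min on ice in 1% Triton, 350 mM KCl, 10 mM Tris pH 7.4, 10 mM DTT, benzonase, protease/phosphatase inhibitors. Target protein quantified by WES capillary electrophoresis, normalised to GAPDH. Two independent experiments.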

SMARCA4 = SMARCA4 (Homo sapiens, UniProt P51532); experiment: Protein degradation assay; assay type: cell-based; settings: MV-4-11 cells, 1 µM compound
[1] = system: proteome of MV-4-11 cells; experiment: TMT labelling mass spectrometry proteomics in MV-4-11 cells; assay type: cell-based, human; settings: 333 nM, 8 h
SK-MEL-5 cells [2] = experiment: Real-time apoptosis measurement; assay type: cell-based, human; settings: SK-MEL-5, 0.3 µM, comparable to doxorubicin (1 µM)
MV-4-11 cells = experiment: Proliferation assay; assay type: cell-based, human; settings: read-out: anti-proliferative IC50, MV-4-11; cell viability after 7 days
NCI-H1703 cells = experiment: Proliferation assay; assay type: cell-based, human; settings: SMARCA2/4 null cell line, 7 days
[3] = system: panel of cancer cell lines; experiment: Proliferation of a panel of cancer cell lines; assay type: cell-based, human; settings: all cell lines tested
SMARCA2 = SMARCA2 (Homo sapiens, UniProt P51531); experiment: Protein degradation assay; assay type: cell-based; settings: MV-4-11 cells, 1 µM compound
[4] = Caco-2 permeability assay; assay type: in vitro ADME; settings: human, Caco-2, pH 7.2
SMARCA2^BD = SMARCA2^BD (Homo sapiens, UniProt P51531); assay type: binding
SK-MEL-5 cells [5] = experiment: Proliferation assay; assay type: cell-based; settings: Homo sapiens, SK-MEL-5, 168 h, read-out: anti-proliferative IC50, SK-MEL-5
[6] = system: VHL-ElonginC-ElonginB (VCB) complex; experiment: Isothermal titration calorimetry; assay type: binding, human; settings: ITC, VCB ± SMARCA2^BD

Sequence of PBRM1 (Q86U86 whole entry): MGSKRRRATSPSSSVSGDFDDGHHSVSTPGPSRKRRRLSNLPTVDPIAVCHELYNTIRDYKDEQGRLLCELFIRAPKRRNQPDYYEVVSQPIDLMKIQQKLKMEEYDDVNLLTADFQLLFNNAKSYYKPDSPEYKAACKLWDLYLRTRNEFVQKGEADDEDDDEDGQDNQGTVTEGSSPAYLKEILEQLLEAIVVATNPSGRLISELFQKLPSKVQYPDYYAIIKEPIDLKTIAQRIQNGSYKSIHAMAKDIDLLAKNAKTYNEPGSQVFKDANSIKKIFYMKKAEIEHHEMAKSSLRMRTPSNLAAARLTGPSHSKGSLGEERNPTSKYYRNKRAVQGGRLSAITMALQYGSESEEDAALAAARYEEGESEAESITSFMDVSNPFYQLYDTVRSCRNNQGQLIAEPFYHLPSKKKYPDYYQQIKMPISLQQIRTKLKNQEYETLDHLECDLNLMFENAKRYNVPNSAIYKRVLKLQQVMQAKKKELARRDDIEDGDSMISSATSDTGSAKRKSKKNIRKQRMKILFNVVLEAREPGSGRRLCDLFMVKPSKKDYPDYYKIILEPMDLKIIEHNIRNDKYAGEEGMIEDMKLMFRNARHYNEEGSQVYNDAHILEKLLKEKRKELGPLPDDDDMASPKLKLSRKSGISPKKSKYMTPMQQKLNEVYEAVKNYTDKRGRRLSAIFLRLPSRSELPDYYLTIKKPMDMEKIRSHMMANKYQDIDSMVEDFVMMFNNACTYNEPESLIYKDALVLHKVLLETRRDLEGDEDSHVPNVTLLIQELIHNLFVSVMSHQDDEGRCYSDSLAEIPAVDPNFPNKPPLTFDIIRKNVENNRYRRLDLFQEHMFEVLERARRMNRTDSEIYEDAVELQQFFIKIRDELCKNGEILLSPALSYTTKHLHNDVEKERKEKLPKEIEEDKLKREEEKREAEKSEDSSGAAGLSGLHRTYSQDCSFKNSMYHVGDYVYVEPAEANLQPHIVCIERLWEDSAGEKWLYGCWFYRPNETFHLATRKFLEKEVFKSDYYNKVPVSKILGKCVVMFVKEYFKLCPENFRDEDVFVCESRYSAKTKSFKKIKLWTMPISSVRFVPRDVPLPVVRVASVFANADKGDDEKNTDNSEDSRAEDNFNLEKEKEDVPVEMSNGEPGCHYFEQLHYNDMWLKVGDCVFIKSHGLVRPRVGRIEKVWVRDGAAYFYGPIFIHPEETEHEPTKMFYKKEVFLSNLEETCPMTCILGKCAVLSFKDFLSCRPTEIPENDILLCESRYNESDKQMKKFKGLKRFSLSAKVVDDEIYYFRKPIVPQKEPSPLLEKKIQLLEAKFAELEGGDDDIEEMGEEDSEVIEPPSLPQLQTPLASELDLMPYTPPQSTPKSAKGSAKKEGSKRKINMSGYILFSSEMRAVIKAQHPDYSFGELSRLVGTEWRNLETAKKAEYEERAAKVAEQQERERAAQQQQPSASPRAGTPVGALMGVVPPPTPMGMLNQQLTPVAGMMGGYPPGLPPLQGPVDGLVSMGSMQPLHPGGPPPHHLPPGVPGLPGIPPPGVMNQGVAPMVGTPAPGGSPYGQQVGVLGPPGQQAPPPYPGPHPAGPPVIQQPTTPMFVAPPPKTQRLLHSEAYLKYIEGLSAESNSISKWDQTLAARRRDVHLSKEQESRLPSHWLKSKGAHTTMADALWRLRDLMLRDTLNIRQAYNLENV
Sequence of SMARCA4 (P51532 whole entry): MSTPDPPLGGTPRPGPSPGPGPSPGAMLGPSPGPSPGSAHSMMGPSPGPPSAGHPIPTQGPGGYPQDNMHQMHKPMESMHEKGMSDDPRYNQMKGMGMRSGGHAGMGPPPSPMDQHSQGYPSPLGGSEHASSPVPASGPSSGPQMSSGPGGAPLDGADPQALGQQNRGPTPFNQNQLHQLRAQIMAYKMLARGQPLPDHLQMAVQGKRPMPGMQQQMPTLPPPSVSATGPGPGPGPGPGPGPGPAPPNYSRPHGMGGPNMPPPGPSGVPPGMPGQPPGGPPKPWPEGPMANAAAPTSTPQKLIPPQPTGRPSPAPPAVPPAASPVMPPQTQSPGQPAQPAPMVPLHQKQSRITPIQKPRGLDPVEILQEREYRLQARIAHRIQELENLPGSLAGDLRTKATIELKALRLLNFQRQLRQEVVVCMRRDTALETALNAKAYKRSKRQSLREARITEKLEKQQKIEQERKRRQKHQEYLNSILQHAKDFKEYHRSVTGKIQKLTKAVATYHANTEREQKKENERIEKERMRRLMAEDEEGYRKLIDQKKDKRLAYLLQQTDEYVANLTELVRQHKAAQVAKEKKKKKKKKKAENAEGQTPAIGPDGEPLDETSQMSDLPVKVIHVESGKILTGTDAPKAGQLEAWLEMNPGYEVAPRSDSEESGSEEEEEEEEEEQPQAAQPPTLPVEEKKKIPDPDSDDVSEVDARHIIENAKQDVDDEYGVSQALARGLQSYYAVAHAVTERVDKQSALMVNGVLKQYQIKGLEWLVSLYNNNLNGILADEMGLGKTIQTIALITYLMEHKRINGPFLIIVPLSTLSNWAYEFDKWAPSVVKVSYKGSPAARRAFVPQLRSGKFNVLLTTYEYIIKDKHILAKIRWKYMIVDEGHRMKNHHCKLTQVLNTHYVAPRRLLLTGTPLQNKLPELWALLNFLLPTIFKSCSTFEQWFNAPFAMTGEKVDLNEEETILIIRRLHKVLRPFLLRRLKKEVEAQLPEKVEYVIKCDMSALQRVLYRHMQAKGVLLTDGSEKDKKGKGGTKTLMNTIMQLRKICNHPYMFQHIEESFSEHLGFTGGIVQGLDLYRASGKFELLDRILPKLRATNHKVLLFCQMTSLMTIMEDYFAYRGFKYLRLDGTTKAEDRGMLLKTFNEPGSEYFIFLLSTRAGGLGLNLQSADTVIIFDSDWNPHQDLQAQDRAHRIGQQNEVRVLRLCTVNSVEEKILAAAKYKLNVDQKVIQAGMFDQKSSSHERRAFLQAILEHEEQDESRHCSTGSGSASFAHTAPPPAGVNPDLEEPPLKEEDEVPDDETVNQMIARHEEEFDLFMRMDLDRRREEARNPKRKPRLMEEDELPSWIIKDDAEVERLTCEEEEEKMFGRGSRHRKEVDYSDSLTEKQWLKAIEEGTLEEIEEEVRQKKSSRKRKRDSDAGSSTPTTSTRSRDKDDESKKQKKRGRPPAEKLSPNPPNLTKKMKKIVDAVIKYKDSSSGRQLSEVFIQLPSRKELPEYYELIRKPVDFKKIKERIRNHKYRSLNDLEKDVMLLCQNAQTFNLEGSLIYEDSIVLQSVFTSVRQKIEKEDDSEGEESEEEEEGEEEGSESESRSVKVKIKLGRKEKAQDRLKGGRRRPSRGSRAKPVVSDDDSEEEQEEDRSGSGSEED

Row | DC50 (PBRM1) [nM] | time to half maximal degradation of SMARCA4 (SMARCA4) [h] | pIC50 (MV-4-11 cells) | time to half maximal degradation of SMARCA2 (SMARCA2) [h] | efflux ratio [4] | pIC50 (SMARCA2^BD) | pIC50 (SK-MEL-5 cells [5]) | Papp B→A at 2 h [4] [×10⁻⁶ cm/s] | cooperativity α (binary KD/ternary KD) [6] | SMILES | effect on cellular proteome [1] | caspase activity / apoptosis (SK-MEL-5 cells [2]) | anti-proliferative effect in NCI-H1703 (NCI-H1703 cells) | anti-proliferative effect across cell lines tested [3]
1 | 15.6 | < 2 | 7.54 | < 2 | 1.7 | 6.11 | 7.11 |  |  | Cc1ncsc1-c1ccc(CNC(=O)[C@@H]2C[C@@H](O)CN2C(=O)[C@@H](NC(=O)C2(F)CC2)C(C)(C)C)c(OCCOc2ccc(CN3CCN(c4cc(-c5ccccc5O)nnc4N)CC3)cc2)c1 [ACBI1, (2S,4R)-N-(2-(2-(4-((4-(3-amino-6-(2-hydroxyphenyl)pyridazin-4-yl)piperazin-1-yl)methyl)phenoxy)ethoxy)-4-(4-methylthiazol-5-yl)benzyl)-1-((S)-2-(1-fluorocyclopropane-1-carboxamido)-3,3-dimethylbutanoyl)-4-hydroxypyrrolidine-2-carboxamide] | significant knockdown of SMARCA2, SMARCA4 and PBRM1 with minimal down-regulation of other proteins across the proteome | increased caspase activity | no anti-proliferative effects | potent anti-proliferative effects
2 |  |  |  |  |  |  |  | 20.7 | 4.8 | Cc1ncsc1-c1ccc(CNC(=O)[C@@H]2C[C@@H](O)CN2C(=O)[C@@H](NC(=O)C2(F)CC2)C(C)(C)C)c(OCCOCCOCCN2CCN(c3cc(-c4ccccc4O)nnc3N)CC2)c1 [PROTAC 1, (2S,4R)-N-(2-(2-(2-(2-(4-(3-amino-6-(2-hydroxyphenyl)pyridazin-4-yl)piperazin-1-yl)ethoxy)ethoxy)ethoxy)-4-(4-methylthiazol-5-yl)benzyl)-1-((S)-2-(1-fluorocyclopropane-1-carboxamido)-3,3-dimethylbutanoyl)-4-hydroxypyrrolidine-2-carboxamide] |  |  |  | 
3 |  |  |  |  |  |  | < 5.00 |  |  | Cc1ncsc1-c1ccc(CNC(=O)[C@@H]2C[C@H](O)CN2C(=O)[C@@H](NC(=O)C2(F)CC2)C(C)(C)C)c(OCCOc2ccc(CN3CCN(c4cc(-c5ccccc5O)nnc4N)CC3)cc2)c1 [cis-ACBI1, (2S,4S)-N-(2-(2-(4-((4-(3-amino-6-(2-hydroxyphenyl)pyridazin-4-yl)piperazin-1-yl)methyl)phenoxy)ethoxy)-4-(4-methylthiazol-5-yl)benzyl)-1-((S)-2-(1-fluorocyclopropane-1-carboxamido)-3,3-dimethylbutanoyl)-4-hydroxypyrrolidine-2-carboxamide] |  |  | no anti-proliferative effects | 
